Broadly, the Cmax is the maximum level reached in the sampled fluid or tissue.

SMILES strings stand for the structures.

The data set in a line: Cmax in mouse at 80 mg/kg, po. Format: ADME, organism-based. On the set-up: dose 80 mg/kg, route oral. As to conditions: in vivo. The essentials: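 Female mice given single oral doses (20 or 80 mg/kg) in 0.5% HPMC/0.1% Tween 80. Three mice killed with CO2 per time point; plasma extracted with isopropyl alcohol/acetonitrile, then vortexed, sonicated and centrifuged. Quantified by LC/MS (APCI positive mode, multiple-reaction monitoring) against a standard curve prepared in plasma.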

For the compound `COc1ccc(COc2ccc(Cc3cnc(N)nc3N)cc2OC)cc1` [GW632580X], the maximum concentration (Cmax) is 400 nM.

For the origin of these results see ChEMBL document CHEMBL1955811, “Inhibition of colony-stimulating-factor-1 signaling in vivo with the orally bioavailable cFMS kinase inhibitor GW2580” (Proc Natl Acad Sci U S A, 2005).
